We go through ten compounds from PubChem BioAssay.

The nature of test [1]: inhibitors of TNFa-induced NFkB p65 translocation, primary screen, imaging, HUVEC, MLSMR starter and 10KST1 sets (AID 438;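 active means inhibition above 20% together with a positive visual image hit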;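 further: compound added about 3h40 before a 20 min TNFalpha stimulation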;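 on inhibition: signal is the nuclear over cytoplasmic p65 intensity ratio per well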). Particulars: HUVEC TNFa-induced p65 nuclear translocation; cell count: measured here: nuclei count (cytotoxicity indicator), at 2.08 µM; inhibition: at 2 µM, stronger effect = higher value, 0% TNFa-plus-vehicle, 100% no-TNFa wells.
A short description of test [2]: inhibitors of mutant huntingtin aggregation, primary screen, imaging, exon1htt(103Q)mCFP cells, high-content imaging (AID 483;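 active means visual image review flags a hit and inhibition of aggregation exceeds 20%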;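 further: compound exposure lasted 3 days before fixation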;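 on nuclei count: percent of the per-plate median nuclei count of sample wells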). Particulars: exon1htt(103Q)mCFP cell line, aggregate imaging, at 2 µM; inhibition of aggregation: stronger effect = higher value; nuclei count: measured here: cell count, toxicity.
Test [3] in a line: inhibitors of E-selectin induction by TNFa, primary screen, imaging, HUVEC, immunofluorescence, MLSMR starter and 10KST1 sets (AID 487).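 On inhibition: signal is fraction of cell area covered by stained E-selectin grains.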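 On nuclei count: 100% = median nuclei count of all wells on the same plate.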 Particulars: HUVEC TNFalpha-induced E-selectin immunofluorescence imaging, at 2 µM; inhibition: stronger effect = higher value; nuclei count: measured here: cell number, toxicity.
Test [4] concerns the target Voltage-gated potassium channel subunit beta-2 (Rattus norvegicus) (UniProt P62483). Briefly: KvBeta enzyme negative modulators, primary screen, biochemical, NADPH fluorescence (AID 622;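 active means fluorescence slope higher than the sample average by over 3 SD, cut at about -0.22 in these data, passing the limit was not always enough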;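 further: slope of raw intensity against log time taken from 70 to 1610 s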). As to conditions: recombinant KvBeta, 4-cyanobenzaldehyde reduction, at 10 µM, stronger effect = higher value.
For test [5] the target is unchanged. The experiment in a line: KvBeta positive modulators, primary screen, biochemical, NADPH fluorescence (AID 623;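 active means NADPH fluorescence slope more negative than the mean of all samples by about 3 SD, 99.7% confidence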;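 further: fluorescence intensity change per second fitted from 20 to 320 s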). Particulars: Recombinant KvBeta, NADPH fluorescence decrease slope, 10 min; at 10 µM; stronger effect = lower value.
In test [6] the target is Alpha-2C adrenergic receptor (Homo sapiens) (UniProt P18825). The experiment in a line: modulators of alpha2C/GIRK thallium flux, primary screen, cell-based, HEK293 alpha2C/GIRK1/2 (AID 624;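 active means fluorescence slope after compound addition differing from the mean of all screened samples at 99.7% confidence, in either direction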;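 further: slope of fluorescence ratio to pre-addition baseline per second over 15 to 24 s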). Particulars: thallium flux BTC fluorescence, at 10 µM, actives lie on both sides.
Sequence of Alpha-2C adrenergic receptor (Homo sapiens) (P18825 whole entry, looked up): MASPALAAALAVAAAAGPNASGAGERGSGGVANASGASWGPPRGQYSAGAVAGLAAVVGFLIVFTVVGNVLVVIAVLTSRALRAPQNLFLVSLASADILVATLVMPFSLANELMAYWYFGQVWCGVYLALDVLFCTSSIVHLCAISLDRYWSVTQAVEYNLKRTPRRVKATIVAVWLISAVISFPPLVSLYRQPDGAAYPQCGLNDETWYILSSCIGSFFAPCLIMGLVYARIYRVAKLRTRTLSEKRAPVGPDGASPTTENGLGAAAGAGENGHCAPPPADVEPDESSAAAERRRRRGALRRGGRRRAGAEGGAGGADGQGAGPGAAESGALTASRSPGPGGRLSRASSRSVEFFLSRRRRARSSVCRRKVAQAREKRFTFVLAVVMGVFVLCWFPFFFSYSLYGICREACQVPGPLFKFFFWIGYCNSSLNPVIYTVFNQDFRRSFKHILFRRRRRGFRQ
Test [7] can be described thus: inhibitors of larval lipid processing in zebrafish, primary screen, whole organism, PED6 fluorescence, gall bladder and intestine (AID 686;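 active means a full or partial loss of lipid-probe fluorescence in the fish gall bladder, intestine or both, judged by eye; inactive means no fluorescence loss, or compound toxic to the fish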;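 further: larvae 5 to 7 days old with five fish per well; signal comes from phospholipase A2 cleavage of quenched PED6 carried via bile; overnight exposure to compound and PED6 before scoring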). Particulars: Zebrafish larvae PED6 lipid processing, fluorescence scoring; screened at 20 µM (by protocol). The method in brief:
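system = live zebrafish larvae aged 5-7 days, whole organism | probe or stimulus = ingested quenched lipid PED6 at 100 nM | doses = 20 µM single dose | timing = overnight exposure | detection = fluorescence microscopy with visual scoring of gall bladder and intestine | read-out = visual per-well fluorescence inhibition score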

The nature of test [8]: inhibitors of Sendai virus-induced IRF3 signaling, primary screen, TLR/RLR signaling modifier project, cell-based, Sendai virus stimulus, luciferase, 10K MLSCN set (AID 602276;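 active means inhibition at or above 50% at 10 µM; inactive means inhibition below 50%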;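 further: firefly luciferase from ISG56 promoter only with Renilla not read in this screen; 0% = Sendai virus plus DMSO and 100% = medium plus DMSO without virus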). Particulars: HEK293 RL24 IRF3 luciferase reporter, at 10 µM, stronger effect = higher value.
A short description of test [9]: inhibitors of poly I:C-induced TLR3 signaling, primary screen, cell-based, poly I:C stimulus, luciferase, 10K MLSCN set (AID 602277;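 active means inhibition of the reporter signal at or above 50%; inactive means inhibition below 50%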). Particulars: HEK293-TLR3 RL24 IRF3 luciferase reporter, at 10 µM, stronger effect = higher value. (A reporter such as luciferase makes a cellular process visible.)

Active and inactive are the calls of the source.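 How the source made its calls, unless noted: active means visually confirmed hit in the image check and inhibition above 20%; inconclusive means visually confirmed hit but inhibition not above 20%; inactive means no visual hit in the image check.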

Sequence of Voltage-gated potassium channel subunit beta-2 (Rattus norvegicus) (P62483 whole entry, looked up): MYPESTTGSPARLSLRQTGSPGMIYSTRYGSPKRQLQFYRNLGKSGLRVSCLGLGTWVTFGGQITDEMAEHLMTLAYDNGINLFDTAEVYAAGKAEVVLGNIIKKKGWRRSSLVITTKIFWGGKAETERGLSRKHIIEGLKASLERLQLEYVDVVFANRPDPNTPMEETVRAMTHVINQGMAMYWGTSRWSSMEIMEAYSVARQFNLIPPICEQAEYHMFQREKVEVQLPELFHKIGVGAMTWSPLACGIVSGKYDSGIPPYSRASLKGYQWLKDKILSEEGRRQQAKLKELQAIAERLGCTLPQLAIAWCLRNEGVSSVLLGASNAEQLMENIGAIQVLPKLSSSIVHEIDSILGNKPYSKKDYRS

Broadly, the inhibition is the relative decrease from the control value, in per cent. Consider `Cc1[nH]nc(-c2ccc(O)c(C)c2O)c1-c1cnn(-c2ccccc2)c1`, for which, in test [1], the cell count worked out at 345. The inhibition in test [1] was 1.5% (inactive); in [3], 45.5% (inactive); in test [8] it was 11.4% (inactive); in test [9], 5.23% (inactive). The inhibition of aggregation in test [2] was 10.3% (inactive). In addition, the figures for the nuclei count in test [2] and in test [3] were 111% and 97.8%, respectively. For the same compound, in test [4], the fluorescence slope is -0.438 (inactive). Also, the NADPH fluorescence slope in test [5] is -2.4e-05 (inactive). Also, the slope in test [6] is 0.00436 (inactive). The compound was classed as inactive in test [7].
Consider `COC(=O)c1ccccc1NC(=O)c1cnc2sccn2c1=O`, for which the cell count in [1] turned out to be 505. The inhibition is -19.2% (inactive) in test [1], 14.9% (inactive) in test [3], 5.91% (inactive) in [8] and -1.07% (inactive) in test [9]. In addition, the inhibition of aggregation in test [2] was 14% (inactive). For the same compound, the figures for the nuclei count in test [2] and in test [3] were 77.5% and 98%, respectively. For the same compound, the fluorescence slope in test [4] was -0.369 (inactive). Further, the NADPH fluorescence slope in test [5] was -5.8e-05 (inactive). Besides, the slope in test [6] is 0.00479 (inactive). Moreover, the compound was classed as inactive in test [7].
`Cc1ccc(OCC(O)Cn2c(NCCc3ccccc3)nc3c2c(=O)[nH]c(=O)n3C)cc1` (stereo not given): the cell count in test [1] stood at 421. For the same compound, the inhibition is -1.8% (inactive) in [1], -5.4% (inactive) in test [3], -0.0675% (inactive) in [8] and 1.64% (inactive) in [9]. In [2], the inhibition of aggregation was -12.3% (inactive). Moreover, the nuclei count in [2] was 107%; in test [3], 113%. The fluorescence slope in test [4] is -0.444 (inactive). The NADPH fluorescence slope in test [5] was 5.3e-06 (inactive). In addition, the slope in test [6] was 0.00534 (inactive). Further, the outcome in test [7] was inactive.
Regarding `O=C(Nc1cc(C(=O)N2CCCC2)ccc1N1CCCC1)c1ccccc1F`, the cell count in test [1] came out at 612. Further, the inhibition in test [1] is 2% (inactive); in [3], -93% (inactive); in test [8] it was -1.26% (inactive); in [9], -54% (inactive). For the same compound, in test [2], the inhibition of aggregation was -12.8% (inactive). The nuclei count in test [2] was found to be 107%; in test [3] it was 95.8%. For the same compound, the fluorescence slope in test [4] is -0.343 (inactive). Besides, the NADPH fluorescence slope in test [5] was -7.2e-05 (inactive). Moreover, the slope in test [6] is 0.00481 (inactive). In addition, the outcome in test [7] was inactive.
In the case of `Nc1ccc(S(=O)(=O)c2cccc(N)c2)cc1`, the cell count in test [1] turned out to be 655. Also, the inhibition in test [1] is -8.6% (inactive); in test [3], -2.1% (inactive); in test [8] it was 15.4% (inactive); in [9], 15.8% (inactive). Also, the inhibition of aggregation in test [2] is -8.8% (inactive). In addition, the nuclei count in [2] worked out at 81.5%; in test [3] it was 108%. The fluorescence slope in test [4] is -0.435 (inactive). In addition, in test [5], the NADPH fluorescence slope was -1.3e-05 (inactive). Further, in test [6], the slope is 0.00439 (inactive). The call in [7] was inactive.
`O=C(Nc1ccc2oc(Cc3ccc(Cl)cc3)nc2c1)c1cccnc1`: in test [1], the cell count was 396. Further, the inhibition in test [1] was 6.7% (inactive); in [3] it was -15% (inactive); in test [8], 14.7% (inactive); in [9], 7.42% (inactive). In addition, in test [2], the inhibition of aggregation was -0.8% (inactive). The nuclei count was found to be 93.5% in test [2] and 114% in test [3]. Also, in test [4], the fluorescence slope was -0.364 (inactive). The NADPH fluorescence slope in test [5] is -2.3e-06 (inactive). Also, the slope in test [6] was 0.00427 (inactive). Further, the compound was classed as inactive in test [7].
For `Cc1ccc(S(=O)(=O)N(CC(=O)N2CCC(C(N)=O)CC2)Cc2ccc(F)cc2)cc1`, in test [1], the cell count turned out to be 473. Further, the inhibition was 3.5% (inactive) in [1], 34.4% (inactive) in test [3], 10.4% (inactive) in [8] and 15.9% (inactive) in test [9]. In [2], the inhibition of aggregation is -8.5% (inactive). In addition, the nuclei count in test [2] was found to be 91.9%; in test [3], 110%. Moreover, in [4], the fluorescence slope was -0.361 (inactive). In test [5], the NADPH fluorescence slope was -6.9e-05 (inactive). Further, the slope in [6] was 0.00526 (inactive). The result in test [7] was inactive.
For the compound `CCOC(=O)Cn1nnnc1CN(Cc1ccc(OC)cc1)Cc1cc2cc(C)ccc2[nH]c1=O`, the cell count in [1] was determined as 623. The inhibition in test [1] was -4.9% (inactive); in test [3], 62.8% (inactive); in [8] it was -4.16% (inactive); in [9], -1.51% (inactive). Besides, in test [2], the inhibition of aggregation is -27% (inactive). Also, the nuclei count was 112% in test [2] and 135% in test [3]. Besides, the fluorescence slope in test [4] was -0.384 (inactive). Moreover, the NADPH fluorescence slope in test [5] is 6.1e-07 (inactive). Further, the slope in [6] was 0.00608 (inactive). Also, the call in test [7] was inactive.
Turning to `CC(OC(=O)c1ccco1)C(=O)NCc1cccs1` (stereo not given), in test [1], the cell count was 609. The inhibition in test [1] was -4.4% (inactive); in test [3] it was -95.9% (inactive); in [8], 17.9% (inactive); in [9] it was 25.3% (inactive). In addition, in [2], the inhibition of aggregation is 7.4% (inactive). Moreover, the nuclei count in test [2] turned out to be 83%; in test [3], 113%. Moreover, the fluorescence slope in [4] was -0.444 (inactive). Besides, the NADPH fluorescence slope in [5] is -6e-05 (inactive). For the same compound, the slope in test [6] was 0.00449 (inactive). For the same compound, the result in [7] was inactive.
With `O=C(CSc1nc2ccccc2[nH]1)N1CCCCC1`, the cell count in [1] came to 433. The inhibition in test [1] is 0.5% (inactive); in test [3], 13.2% (inactive); in test [8], -14.8% (inactive); in test [9], -73.7% (inactive). Besides, the inhibition of aggregation in [2] was 16% (inactive). Moreover, the nuclei count was 102% in test [2] and 99.3% in [3]. Moreover, in [4], the fluorescence slope was -0.435 (inactive). Further, the NADPH fluorescence slope in [5] was -3.6e-05 (inactive). Further, the slope in [6] is 0.00459 (inactive). Further, the compound was called inactive in test [7].
